Reference: PMC6220361 (Molecular Pharmaceutics, 2018)
Read-outs that look alike come from different tables or passages of the source.

Tests used:
SP1–7 binding site [1] = conditions: rat spinal cord membranes preparation; cited from earlier work
SP1–7 binding site [2] = assay: Dynamic PET imaging, blocking experiments; format: in vivo, Wistar rats
In short: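 Healthy male Wistar rats (200–320 g) under isoflurane (3% induction, 1–2.5% maintenance, in oxygen). A 5 min CT or 15 min MRI preceded the i.v. tail-vein tracer bolus and a 60 min dynamic PET scan. Blockers were SP1–7 (5% DMSO in saline), 185 nmol·kg–1 i.p. 15 min before, or the unlabeled tracer analogue (20% EtOH in saline), 3 μmol·kg–1 slow i.v. 3 or 20 min before. Read-out was manual brain/spinal cord ROI SUV ± SD.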

[3] = mouse plasma; cited from earlier work
Caco-2 cell monolayer = conditions: cited from earlier work
SP1–7 binding site [4] = conditions: read-out: binding; rat ventral tegmental area; cited from earlier work
[5] = blocker i.p. 185 nmol·kg^–1, 15 min prior to tracer
[6] = self-blocking, i.v. 3 μmol·kg^–1, 3 min prior to tracer

NC(=O)[C@H](Cc1ccccc1)NC(=O)OCc1ccccc1 [compound 1, (S)-Benzyl (1-Amino-1-oxo-3-phenylpropan-2-yl)carbamate]
Ki (SP1–7 binding site [1]): 5.2 nM
blocking of [^11C]1 brain uptake (SP1–7 binding site [2]; blocker i.v. 3 μmol·kg^–1, 20 min prior to tracer): did not block brain uptake
blocking of [^11C]1 spinal cord uptake (SP1–7 binding site [2]; self-blocking, 3 or 20 min prior to tracer injection): did not show any blocking

H-Arg-Pro-Lys-Pro-Gln-Gln-Phe-OH (H-RPKPQQF-OH) [SP1–7]
in vitro half-life [3]: 4.4 min
permeability (Caco-2 cell monolayer): failed to display any measurable permeability
Ki (SP1–7 binding site [4]): 3.9 nM
blocking of [^11C]1 brain uptake (SP1–7 binding site [2]; [5]): did not block brain uptake
blocking of [^11C]1 spinal cord uptake (SP1–7 binding site [2]; [5]): moderate blocking

NC(=O)[C@@H](Cc1ccccc1)NC(=O)OCc1ccccc1 [compound 2, (R)-Benzyl (1-Amino-1-oxo-3-phenylpropan-2-yl)carbamate]
blocking of [^11C]2 brain uptake (SP1–7 binding site [2]; [6]): did not show any blocking effect
blocking of [^11C]2 spinal cord uptake (SP1–7 binding site [2]; [6]): did not show any blocking effect
